Data on eight molecules can be found in article PMC4206694 (Journal of Medicinal Chemistry, 2014).

For data set [1] the following is noted: cited from earlier work.
For data set [2], the system named is dopaminergic neurons within the SNc. As to conditions: cited from earlier work.
For data set [3], the system named is motor neurons in the spinal cord. As to conditions: cited from earlier work.
For data set [4] the following is noted: cited from earlier work. The source holds these as a separate data set.
For data set [5] the following is noted: cited from earlier work. This is another data set of the same source.
In data set [6] the test system is newborn hippocampal neurons. The note with it: cited from earlier work.
Data set [7] relates to newborn hippocampal neurons. Briefly: In vivo hippocampal neuroprotection assay. Also noted: species or system mouse. The note with it: for number of surviving newborn hippocampal neurons (BrdU+ cells): ICV 10 μM, Figure 1. A digest of the protocol:
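Adult (12-week) wild-type […] mice, environmentally deprived, four per group. Compound was infused ICV into the left lateral ventricle by implanted osmotic minipump (0.5 μL/h, 7 days) or given IP twice daily. BrdU 50 mg/kg/day IP for 6 days; perfused 24 h after last BrdU. Anti-BrdU staining after formamide/SSC and HCl unmasking. BrdU+ SGZ/dentate cells counted contralaterally, every fifth section, normalized to dentate gyrus volume.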

Data set [8] is described as follows: Long-term treatment tolerability. The data set is classed as in vivo.
Data set [9] deals with dopaminergic neurons within the SNc. As to the kind of experiment: MPTP model of Parkinson's disease. The note with it: BID, 21 days after MPTP; for rescue of TH+ neurons: 10 mg kg^–1 day^–1, IP. The data set is classed as in vivo, mouse. A digest of the protocol:
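Adult male C57Bl/6 mice, individually housed 1 week, received free-base MPTP 30 mg/kg/day IP for 5 days. Compound or vehicle was started on day 6, 24 h after the last MPTP dose, and given twice daily for 21 days. After perfusion and fixation in 4% paraformaldehyde, every fourth section through striatum and SNc was stained for tyrosine hydroxylase. TH+ cells were counted blinded; mean ± SEM.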

Data set [10] deals with cerebral cortical neurons. As to conditions: cited from earlier work.
In data set [11] the target is CYP3A4 (Homo sapiens, UniProt P08684). As to the kind of experiment: Cytochrome P450 inhibition, CYP3A4. In kind it is in vitro ADME.
Data set [12] has as its target T1, CYP2B6 (Homo sapiens, UniProt P20813).
T1 sequence (P20813 1-491): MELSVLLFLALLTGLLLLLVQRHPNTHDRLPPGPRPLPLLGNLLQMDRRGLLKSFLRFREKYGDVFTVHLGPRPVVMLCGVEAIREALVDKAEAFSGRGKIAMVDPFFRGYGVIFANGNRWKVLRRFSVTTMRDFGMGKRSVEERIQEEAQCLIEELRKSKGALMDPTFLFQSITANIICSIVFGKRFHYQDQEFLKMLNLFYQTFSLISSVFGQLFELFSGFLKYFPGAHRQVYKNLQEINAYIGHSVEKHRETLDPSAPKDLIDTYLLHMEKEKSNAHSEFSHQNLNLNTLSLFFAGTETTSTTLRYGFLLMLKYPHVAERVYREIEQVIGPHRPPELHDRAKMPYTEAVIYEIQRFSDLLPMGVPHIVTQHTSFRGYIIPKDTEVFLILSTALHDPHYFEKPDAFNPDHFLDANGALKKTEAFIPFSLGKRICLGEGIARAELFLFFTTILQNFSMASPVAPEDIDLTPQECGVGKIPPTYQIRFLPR
As to the kind of experiment: Cytochrome P450 inhibition, CYP2B6. The data set is classed as in vitro ADME.

Data set [13] addresses μ-opioid receptor (Homo sapiens, UniProt P35372). As to the kind of experiment: Psychoactive Drug Screening Program competition binding, μ-opioid receptor. The note with it: read-out: IC50 μ-opioid receptor; ligand displacement, PDSP.
Data set [14] in a line: Pharmacokinetic analysis, plasma and brain levels. The data set is classed as in vivo, mouse. As to conditions: single time point (6 h) after IP 1, 3, 10 or 30 mg/kg, Figure S3. Put shortly:
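Compound in 5% DMSO/10% cremophor EL/85% D5W (pH 7.2) was dosed to adult mice (0.2 mL total). Mice were killed by CO2. Plasma came from ACD-treated blood spun at 9300g. Brains were rinsed in PBS and homogenized in 3 volumes of PBS. Plasma or lysate (100 μL) was precipitated with 200 μL acetonitrile/0.15% formic acid and spun at 13120g for 5 min. Supernatant was analysed by HPLC/MS/MS.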

Data set [15] deals with CYP2C9 (Homo sapiens, UniProt P11712). Briefly: Cytochrome P450 inhibition, CYP2C9. The data set is classed as in vitro ADME.
For data set [16], the target named is T2, CYP2C8 (Homo sapiens, UniProt P10632).
T2 sequence (P10632 1-490): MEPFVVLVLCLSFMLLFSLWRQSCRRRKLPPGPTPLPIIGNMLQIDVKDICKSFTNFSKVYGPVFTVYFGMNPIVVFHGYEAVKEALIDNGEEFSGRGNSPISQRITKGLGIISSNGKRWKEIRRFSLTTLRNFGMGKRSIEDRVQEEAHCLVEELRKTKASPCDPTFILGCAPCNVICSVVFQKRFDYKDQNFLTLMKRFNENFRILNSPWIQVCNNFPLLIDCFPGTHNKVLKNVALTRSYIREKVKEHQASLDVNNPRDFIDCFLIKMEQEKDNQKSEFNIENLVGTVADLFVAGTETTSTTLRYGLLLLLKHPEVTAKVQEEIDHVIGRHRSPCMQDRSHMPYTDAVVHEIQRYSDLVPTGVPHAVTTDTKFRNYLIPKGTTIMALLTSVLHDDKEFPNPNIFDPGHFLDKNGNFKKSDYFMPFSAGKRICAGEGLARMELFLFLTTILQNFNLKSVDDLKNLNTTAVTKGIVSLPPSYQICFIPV
As to the kind of experiment: Cytochrome P450 inhibition, CYP2C8. The data set is classed as in vitro ADME.

Data set [17] addresses CYP3D6 (Homo sapiens, UniProt P10635). As to the kind of experiment: Cytochrome P450 inhibition, CYP3D6. In kind it is in vitro ADME.

Chain of CYP2C9 (P11712 whole entry): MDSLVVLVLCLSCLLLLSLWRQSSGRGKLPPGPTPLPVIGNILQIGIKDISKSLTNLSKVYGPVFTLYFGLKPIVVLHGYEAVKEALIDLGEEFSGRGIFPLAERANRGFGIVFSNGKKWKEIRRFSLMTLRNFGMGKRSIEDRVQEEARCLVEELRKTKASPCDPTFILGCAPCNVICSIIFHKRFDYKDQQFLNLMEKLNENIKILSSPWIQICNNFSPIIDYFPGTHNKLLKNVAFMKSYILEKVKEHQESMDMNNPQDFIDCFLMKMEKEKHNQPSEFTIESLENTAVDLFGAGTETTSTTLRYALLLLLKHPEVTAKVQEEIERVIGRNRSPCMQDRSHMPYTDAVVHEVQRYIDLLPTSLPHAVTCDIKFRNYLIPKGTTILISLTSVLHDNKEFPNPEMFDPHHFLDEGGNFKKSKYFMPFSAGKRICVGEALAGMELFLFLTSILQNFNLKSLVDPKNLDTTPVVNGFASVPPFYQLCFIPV
Chain of μ-opioid receptor (P35372 whole entry, species assumed): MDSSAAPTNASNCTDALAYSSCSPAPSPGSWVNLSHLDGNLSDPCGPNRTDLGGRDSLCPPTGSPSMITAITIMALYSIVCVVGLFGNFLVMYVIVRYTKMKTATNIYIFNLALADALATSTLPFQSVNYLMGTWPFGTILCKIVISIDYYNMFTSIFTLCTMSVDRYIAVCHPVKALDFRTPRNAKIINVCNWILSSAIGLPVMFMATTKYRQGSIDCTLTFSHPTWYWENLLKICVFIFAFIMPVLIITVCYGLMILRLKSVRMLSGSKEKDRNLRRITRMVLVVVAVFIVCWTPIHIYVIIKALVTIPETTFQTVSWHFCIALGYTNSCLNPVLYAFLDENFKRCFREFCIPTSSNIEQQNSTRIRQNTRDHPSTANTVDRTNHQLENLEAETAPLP
Chain of CYP3D6 (P10635 whole entry): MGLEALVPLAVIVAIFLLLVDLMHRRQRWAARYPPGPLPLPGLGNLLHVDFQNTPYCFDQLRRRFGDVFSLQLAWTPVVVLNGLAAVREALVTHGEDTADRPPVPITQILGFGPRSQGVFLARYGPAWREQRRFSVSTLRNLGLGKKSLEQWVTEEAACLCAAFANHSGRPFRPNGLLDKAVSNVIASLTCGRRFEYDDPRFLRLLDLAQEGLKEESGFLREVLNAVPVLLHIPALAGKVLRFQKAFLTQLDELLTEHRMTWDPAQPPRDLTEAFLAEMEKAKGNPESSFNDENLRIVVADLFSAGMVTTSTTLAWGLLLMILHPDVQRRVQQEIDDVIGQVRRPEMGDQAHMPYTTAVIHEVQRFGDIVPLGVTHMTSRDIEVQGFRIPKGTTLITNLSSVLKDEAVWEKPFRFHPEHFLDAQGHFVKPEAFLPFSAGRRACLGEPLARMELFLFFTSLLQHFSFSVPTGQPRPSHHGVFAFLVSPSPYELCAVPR
Chain of CYP3A4 (P08684 whole entry): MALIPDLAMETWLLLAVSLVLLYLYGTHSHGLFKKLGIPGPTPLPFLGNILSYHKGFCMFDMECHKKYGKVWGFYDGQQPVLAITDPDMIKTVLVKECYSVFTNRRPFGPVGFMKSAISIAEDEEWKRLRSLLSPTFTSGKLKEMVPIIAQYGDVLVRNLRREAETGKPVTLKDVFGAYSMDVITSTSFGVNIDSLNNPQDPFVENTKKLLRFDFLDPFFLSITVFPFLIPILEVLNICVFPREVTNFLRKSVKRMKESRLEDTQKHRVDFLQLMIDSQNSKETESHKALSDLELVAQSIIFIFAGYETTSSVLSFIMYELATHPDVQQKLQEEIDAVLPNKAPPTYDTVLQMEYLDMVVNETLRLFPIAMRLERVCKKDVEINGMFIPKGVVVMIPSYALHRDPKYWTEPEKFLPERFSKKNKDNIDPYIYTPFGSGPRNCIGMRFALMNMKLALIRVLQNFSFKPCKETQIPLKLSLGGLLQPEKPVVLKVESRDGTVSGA

As to `OC(CNc1ccccc1)Cn1c2ccc(Br)cc2c2cc(Br)ccc21` (stereo not drawn) [compound 1], the “neuroprotective effect in age-related cognitive decline” value in [1] was “neuroprotective effects”. Further, the “protection of neurons in the substantia nigra, MPTP mouse model” value in [2] is “protect neurons in the substantia nigra”. Besides, the “motor neuron cell death in spinal cord of G93A SOD1 transgenic mice” value in [3] is on record as “minimize motor neuron cell death in the spinal cord”. The antidepressant effect entry in data set [4] is listed as “antidepressant activity”. In data set [5], the “neuroprotective effect in retinal degeneration” value is “neuroprotective effects”. Further, in data set [6] (unbiased in vivo screen, 1 week), the “number of surviving newborn hippocampal cells” value was “approximately doubled”.
Turning to `[N-]=[N+]=NCC(F)Cn1c2ccc(Br)cc2c2cc(Br)ccc21` (stereo not drawn) [compound 11, 9-(3-Azido-2-fluoropropyl)-3,6-dibromo-9H-carbazole], the “number of surviving newborn hippocampal neurons (BrdU+ cells)” value (from here on “number … (BrdU+ cells)”) in [7] (7 days) was “inactive”.
Take `COc1cccc(NCC(F)Cn2c3ccc(Br)cc3c3cc(Br)ccc32)c1` (stereo not drawn) [compound 2]: the “protection of neurons in the substantia nigra, MPTP mouse model” value in [2] is “protect neurons in the substantia nigra”. Moreover, the “impact on weight, behavior, or appearance” value in data set [8] (up to 40 mg kg^–1 day^–1 for 21 days) is “no negative impact on the weight, behavior, or appearance”. The “motor neuron cell death in spinal cord of G93A SOD1 transgenic mice” value in [3] is given as “minimize motor neuron cell death in the spinal cord”. Besides, the antidepressant effect entry in [4] is reported as “exert antidepressant effects”. In addition, in data set [6] (previous studies), the “activity in the in vivo hippocampal neuroprotection assay” value is reported as “substantially improved the activity”. For the same molecule, the “rescue of TH+ neurons” value in data set [9] is given as “around 75%”. Moreover, the “dose showing significant neuroprotective effect in MPTP model” value in data set [9] (IP) worked out at 5 mg kg^–1 day^–1. Also, in [10], the “protection of cerebral cortical neurons, moderate fluid percussion TBI” value was “protect rat cerebral cortical neurons”.
For `NCC(O)Cn1c2ccc(Br)cc2c2cc(Br)ccc21` (stereo not drawn) [compound 16, 1-Amino-3-(3,6-dibromo-9H-carbazol-9-yl)propan-2-ol], in data set [7] (7 days), the “number … (BrdU+ cells)” value is “increase in the number of BrdU+ cells compared with vehicle”.
On the same count and under the same terms, with `COc1cccc(NCC(O)Cn2c3ccc(Br)cc3c3cc(Br)ccc32)n1` (stereo not drawn) [compound 17, 1-(3,6-Dibromo-9H-carbazol-9-yl)-3-((6-methoxypyridin-2-yl)amino)propan-2-ol] the entry was “increase in the number of BrdU+ cells compared with vehicle”.
For the molecule `COc1cccc(NC[C@H](F)Cn2c3ccc(Br)cc3c3cc(Br)ccc32)n1` [(−)-15, (S)-N-(3-(3,6-Dibromo-9H-carbazol-9-yl)-2-fluoropropyl)-6-methoxypyridin-2-amine], the CYP3A4 sensitivity result in [11] was “insensitive”. The CYP2B6 sensitivity entry in data set [12] is reported as “insensitive”. Further, the IC50 in [13] was 8.2 µM. Also, the “plasma and brain concentrations compared with racemic 15” value in data set [14] is listed as “indistinguishable”. The CYP2C9 sensitivity entry in data set [15] is on record as “insensitive”. Moreover, the CYP2C8 sensitivity entry in data set [16] was “insensitive”. Also, the CYP3D6 sensitivity result in data set [17] is “insensitive”. The “enantiomer-specific neuroprotective activity in mouse model of neurogenesis” value in data set [7] (pure enantiomers dosed ICV 7 days, Figure 2) is given as “highly active”. In addition, the “neuroprotective activity in MPTP model (enantiomers)” value in data set [9] (IP, Figure 3) is reported as “strongly protective”.
As for `Cl.NCC(F)Cn1c2ccc(Br)cc2c2cc(Br)ccc21` (stereo not drawn) [compound 12, 3-(3,6-Dibromo-9H-carbazol-9-yl)-2-fluoropropan-1-amine], the “number … (BrdU+ cells)” value in [7] (7 days) is “increase in the number of BrdU+ cells compared with vehicle”.
`COc1cccc(NCC(F)Cn2c3ccc(Br)cc3c3cc(Br)ccc32)n1` (stereo not drawn) [compound 15, N-(3-(3,6-Dibromo-9H-carbazol-9-yl)-2-fluoropropyl)-6-methoxypyridin-2-amine]: the “impact on weight, behavior, or appearance” value in [8] (up to 10 mg kg^–1 day^–1 for 21 days) is “no negative impact on the weight, behavior, or appearance”. Also, in [7] (7 days), the “number … (BrdU+ cells)” value is listed as “approximately doubled”. In addition, in [7] (IP, 7 days), the “dose at which active in hippocampal neuroprotection” value is reported as 1 mg kg^–1 day^–1 and the “dose at which ceiling of efficacy is reached in hippocampal neuroprotection” value was 10 mg kg^–1 day^–1. In addition, the “rescue of TH+ neurons” value in [9] is reported as “over 85%”. The “dose showing significant neuroprotective effect in MPTP model” value in data set [9] (IP) worked out at 1 mg kg^–1 day^–1.
